{"data": "Experimental data collected from several papers", "Tyrosine-protein phosphatase YopH": "Tyrosine-protein phosphatase YopH (Yersinia enterocolitica, UniProt P15273)", "BCHE": "Cholinesterase (BCHE, Equus caballus, UniProt P81908)", "note": "Compare with care: the assays were run in different laboratories."}
{"SMILES": "C#Cc1n[nH]c2c(-c3cn(C(C)c4ccccn4)c(=O)[nH]c3=O)cc(F)cc12 (centres unmarked)", "target": "Mitogen-activated protein kinase kinase kinase 9 (MAP3K9, Homo sapiens, UniProt P80192)", "test": "enzyme activity, inhibitor", "setting": "1 µM", "measurement": "inhibition", "result": "5%"}
{"SMILES": "[O]=[V]([S]c1cccc[n+]1[O-])[S]c1cccc[n+]1[O-]", "target": "Tyrosine-protein phosphatase YopH", "test": "enzyme activity, inhibitor", "setting": "25 µM", "measurement": "inhibition", "result": "99.5%"}
{"SMILES": "CCN(CC)CCCC[C@H](NC(=O)[C@H](CC(C)C)NC(=O)[C@H](C)NC(=O)[C@H](Cc1ccccc1)NC(=O)c1ccc(C(C)(C)C)cc1)C(=O)N[C@@H](CO)C(=O)OC", "target": "Transcription initiation factor TFIID subunit 1, BD2 (TAF1, Homo sapiens, UniProt P21675)", "test": "thermal stability, DSF", "setting": "25 µM", "measurement": "ΔTm", "result": "0.62 °C"}
{"SMILES": "COc1cc2c(cc1OC)C(=O)N(CC1CCN(CC3CCNC3)CC1)C2 (centres unmarked)", "target": "BCHE", "test": "enzyme activity, inhibitor, Ellman", "setting": "1 µM", "measurement": "inhibition", "result": "-13.6%"}
{"SMILES": "Nc1ncc(-c2nc(N3CCOCC3)nc(N3CCOCC3)n2)c(C(F)F)n1", "target": "Ribosomal protein S6 kinase alpha-3, C-terminal kinase domain (RPS6KA3, Homo sapiens, UniProt P51812)", "test": "binding, competition with immobilised ligand", "setting": "10 µM", "measurement": "remaining binding", "result": "84%"}
{"SMILES": "COc1cc2c(cc1OC)C(=O)N(CC1CCN(Cc3ccsc3)CC1)C2", "target": "BCHE", "test": "enzyme activity, inhibitor, Ellman", "setting": "1 µM", "measurement": "inhibition", "result": "-6.1%"}
{"SMILES": "O=S(=O)([O-])[O-].[O]=[V+2]", "target": "Tyrosine-protein phosphatase YopH", "test": "enzyme activity, inhibitor", "setting": "25 µM", "measurement": "inhibition", "result": "99.7%"}
{"SMILES": "COc1ncccc1-c1cnn2ccc(N3CCN(C(=O)OC(C)C)CC3)nc12", "target": "Serine/threonine-protein kinase MRCK alpha (CDC42BPA, Homo sapiens, UniProt Q5VT25)", "test": "binding, competition with immobilised ligand", "setting": "1 µM", "measurement": "remaining binding", "result": "72%"}
